Test results as given in paper PMC5259643 (Journal of Veterinary Internal Medicine, 2017).

Columns and labels:
[1] = biological target: Steroidogenic factor‐1 (SF‐1) (Canis lupus familiaris, UniProt A0A5K7W231); assay: Cortisol and mRNA in normal canine primary adrenocortical cell suspensions; type: cell-based, dogs; details: 10^‐8 to 10^‐5 M
How it was run: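 Primary adrenocortical cells from normal canine adrenals were cultured as suspensions, with synthetic ACTH added to mimic hypercortisolism. Cells were exposed to SF-1 inverse agonists, with a DMSO vehicle control. Cortisol was measured in the culture media. RT-qPCR gave relative mRNA expression of steroidogenic enzymes, SF-1 and MC2R.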

[2] = Hypothyroidism after low‐dose radioiodine in hyperthyroid cats; type: in vivo; details: 30 hypothyroid cats supplemented
How it was run: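 Hyperthyroid cats successfully treated with low-dose 131I (n = 569) had serum T4 and TSH measured at 1, 3, 6, 12 and ≥18 months after treatment. Cats that developed high TSH were classed as overtly hypothyroid if T4 was low, or subclinically hypothyroid if T4 was normal.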

[3] = Simvastatin in dogs with hyperlipidemia; type: in vivo; details: three months; n = 5; range 181–399

Sequence of Steroidogenic factor‐1 (SF‐1) (A0A5K7W231 1-461): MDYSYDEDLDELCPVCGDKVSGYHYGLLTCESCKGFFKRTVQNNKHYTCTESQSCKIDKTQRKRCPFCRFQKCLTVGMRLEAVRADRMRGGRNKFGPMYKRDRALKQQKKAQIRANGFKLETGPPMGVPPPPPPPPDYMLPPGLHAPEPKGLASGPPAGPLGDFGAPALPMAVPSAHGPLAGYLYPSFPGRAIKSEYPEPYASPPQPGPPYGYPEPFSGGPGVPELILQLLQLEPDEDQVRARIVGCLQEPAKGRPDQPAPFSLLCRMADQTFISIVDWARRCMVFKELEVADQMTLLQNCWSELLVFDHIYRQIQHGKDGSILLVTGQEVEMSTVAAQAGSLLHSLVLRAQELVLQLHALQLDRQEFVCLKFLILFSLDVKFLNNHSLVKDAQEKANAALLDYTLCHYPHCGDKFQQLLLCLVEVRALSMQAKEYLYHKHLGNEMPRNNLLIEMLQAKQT

Structure (SMILES): CCOC(=O)C(C)Oc1cccc2c(=O)n(CC(=O)Nc3ccc4c(c3)OCCO4)ccc12 (stereo not drawn) [IsoqA]
- effect on cortisol production [1]: no significant effect on cortisol production

Structure (SMILES): N[C@@H](Cc1cc(I)c(Oc2cc(I)c(O)c(I)c2)c(I)c1)C(=O)O [Levothyroxine]
- serum TSH and creatinine [2]: significantly decreased both serum TSH and creatinine concentrations

Structure (SMILES): CCC(C)(C)C(=O)O[C@H]1C[C@@H](C)C=C2C=C[C@H](C)[C@H](CC[C@@H]3C[C@@H](O)CC(=O)O3)[C@H]21 [simvastatin]
- plasma cholesterol [3]: 298 ± 109.9
